{"source": "paper PMC3700226", "about": "(Organic & Biomolecular Chemistry, 2012)", "key": {"HT1080 cells [1]": {"test_system": "HT1080 cells", "experiment": "Luminescent cell viability assay", "assay_type": "cell-based, human", "conditions": "ratio of 72 h IC50 values, WI-38 = 1.0", "method_in_brief": "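HeLa, HT1080, U2OS and WI-38 cells were grown in DMEM with 10% FCS. Cells were plated at 4000 per well and left 24 h, then serially diluted test compound (0–40 μM) was added. Viability was read by CellTiter-Glo luminescence after 72 h, 20 min after reagent addition at rt, in triplicate. IC50 values were determined separately for HT1080 and for WI-38.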"}, "HT1080 cells [2]": {"test_system": "HT1080 cells", "experiment": "β-Galactosidase senescence assay", "assay_type": "cell-based, human", "conditions": "HT1080, 8 days of incubation at respective IC50", "method_in_brief": "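HT1080 cells were treated 4 d with test compound at its IC50, or untreated, then reseeded at 4000 per chamber-slide well for another 4 d of treatment. Cells were fixed in 2% formaldehyde/0.2% glutaraldehyde for 15 min. They were stained 16 h at 37 °C with 1 mg ml−1 X-gal in pH 6.0 citrate/phosphate buffer containing ferro/ferricyanide for senescence-associated β-galactosidase.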"}, "[3]": {"test_system": "telomeric 3′ G-overhang in HT1080 cells", "experiment": "Non-denaturing hybridization assay of telomeric G-overhang", "assay_type": "cell-based, human", "conditions": "HT1080, respective IC50, time course of 12 days"}, "[4]": {"test_system": "HeLa, HT1080, U2OS and WI-38 cells", "experiment": "Luminescent cell viability assay, panel of four human cell lines", "assay_type": "cell-based", "conditions": "3 days of exposure; concentrations up to 40 µM"}, "[5]": {"test_system": "human telomeric G-quadruplex-forming sequence (H-Telo)", "experiment": "FRET-melting assay, H-Telo", "assay_type": "binding", "conditions": "1 µM compound, 200 nM oligonucleotide, 60 mM potassium cacodylate pH 7.4", "method_in_brief": "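Dual FAM/TAMRA-labelled H-Telo oligonucleotide was annealed at 400 nM (94 °C for 10 min, then cooled to rt at 0.1 °C min−1). It was mixed with test compound in 60 mM potassium cacodylate, pH 7.4, at 200 nM final oligonucleotide. Fluorescence was read with excitation at 483 nm and emission at 533 nm. Melting-temperature shift was measured in triplicate.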"}, "HT1080 cells [6]": {"test_system": "HT1080 cells", "experiment": "Long-term growth assay", "assay_type": "cell-based, human", "conditions": "HT1080, incubated at respective IC50 over 30 days", "method_in_brief": "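HT1080 cells were seeded at 300000 per T-25 flask with test compound at its IC50, or untreated. Every 3–4 days cells were split, counted with a haemocytometer and reseeded at 300000. Population doublings were calculated as PD = ln(n1/n2)/ln2 and run in triplicate. Dead cells were counted at each time point by trypan blue exclusion.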"}}}
{"smiles": "NCCOc1cc(C(=O)Nc2cc(OCCN)c3ccccc3n2)nc(C(=O)Nc2cc(OCCN)c3ccccc3n2)c1", "note": "[Compound 1, pyridostatin]", "values": [{"measurement": "Selectivity ratio HT1080 over WI-38", "setting": "HT1080 cells [1]", "result": 18.5}]}
{"smiles": "NCCOc1cc(C(=O)Nc2cc(OCCN3CCCC3)c3ccccc3n2)nc(C(=O)Nc2cc(OCCN3CCCC3)c3ccccc3n2)c1", "note": "[Compound 9]", "values": [{"measurement": "Senescent cells (β-galactosidase staining)", "setting": "HT1080 cells [2]", "result": "presence of senescent cells"}]}
{"smiles": "O=C(Nc1cc(OCCN2CCCC2)c2ccccc2n1)c1cc(OCCN2CCCC2)cc(C(=O)Nc2cc(OCCN3CCCC3)c3ccccc3n2)n1", "note": "[Compound 10]", "values": [{"measurement": "Senescent cells (β-galactosidase staining)", "setting": "HT1080 cells [2]", "result": "presence of senescent cells"}, {"measurement": "Kinetics of G-overhang degradation (in words)", "setting": "[3]", "result": "most potent to induce an early effect"}]}
{"smiles": "COc1cc(C(=O)Nc2cc(OC)c3ccccc3n2)nc(C(=O)Nc2cc(OC)c3ccccc3n2)c1", "note": "[Compound 14]", "values": [{"measurement": "Growth inhibition against the panel of cell lines (in words)", "setting": "[4]", "result": "did not exhibit growth inhibitory properties"}]}
{"smiles": "O=C(Nc1cc(OCCN2CCCC2)c2ccccc2n1)c1cc(Cl)cc(C(=O)Nc2cc(OCCN3CCCC3)c3ccccc3n2)n1", "note": "[Compound 17]", "values": [{"measurement": "Senescent cells (β-galactosidase staining)", "setting": "HT1080 cells [2]", "result": "presence of senescent cells"}, {"measurement": "Kinetics of G-overhang degradation (in words)", "setting": "[3]", "result": "most potent to induce an early effect"}]}
{"smiles": "NCCOc1cc(NC(=O)c2cc(OCc3ccc(F)cc3)cc(C(=O)Nc3cc(OCCN)c4ccccc4n3)n2)nc2ccccc12", "note": "[Compound 20]", "values": [{"measurement": "FRET ΔTm, H-Telo", "setting": "[5]", "result": 8.8, "unit": "K"}, {"measurement": "Exposure time after which flattening of the population doubling curve started", "setting": "HT1080 cells [6]", "result": 19, "unit": "days"}]}
{"smiles": "O=C(Nc1cc(OCCN2CCCC2)c2ccccc2n1)c1cc(OCc2ccc(F)cc2)cc(C(=O)Nc2cc(OCCN3CCCC3)c3ccccc3n2)n1", "note": "[Compound 21]", "values": [{"measurement": "FRET ΔTm, H-Telo", "setting": "[5]", "result": 4.3, "unit": "K"}]}
